This is an account of results in ChEMBL document CHEMBL5042498, “Development of 3-(4-Chlorophenyl)-1-(phenethyl)urea Analogues as Allosteric Modulators of the Cannabinoid Type-1 Receptor: RTICBM-189 is Brain Penetrant and Attenuates Reinstatement of Cocaine-Seeking Behavior” (J Med Chem, 2022).

For data set [1], the target named is T1, Cannabinoid receptor 1 (Homo sapiens, UniProt P21554). Nature of the data set: Allosteric antagonist activity at human CB1 receptor expressed in CHO-RD-HGA16 cells overexpressing Galpha16 assessed as inhibition of CP55940-stimulated calcium mobilization incubated for 15 mins FLIPR assay. Format: functional, cell-based. Background: Calcium assays in cells follow changes in intracellular calcium, usually with a dye or a luminescent sensor.
T1 sequence (P21554 whole entry): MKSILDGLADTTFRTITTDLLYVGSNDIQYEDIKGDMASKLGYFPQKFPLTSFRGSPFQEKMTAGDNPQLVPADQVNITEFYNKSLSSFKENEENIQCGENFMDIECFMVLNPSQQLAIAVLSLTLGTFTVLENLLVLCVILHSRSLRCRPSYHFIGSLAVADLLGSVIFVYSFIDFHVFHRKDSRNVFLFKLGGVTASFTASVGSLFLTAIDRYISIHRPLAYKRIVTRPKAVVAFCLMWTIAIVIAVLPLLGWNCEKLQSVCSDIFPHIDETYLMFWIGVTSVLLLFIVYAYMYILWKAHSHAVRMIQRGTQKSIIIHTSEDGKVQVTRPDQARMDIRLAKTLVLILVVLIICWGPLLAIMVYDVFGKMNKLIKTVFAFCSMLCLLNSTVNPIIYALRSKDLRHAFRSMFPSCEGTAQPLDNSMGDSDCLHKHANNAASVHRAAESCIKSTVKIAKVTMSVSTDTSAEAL

Data set [2] deals with T1, Cannabinoid receptor 1. Description: Allosteric antagonist activity against human CB1 receptor expressed in HEK293 cells membrane measured after 60 mins by [35S]GTPgammaS binding assay. The data set is classed as functional, cell membranes. A digest of the protocol: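 Membranes from HEK293 cells expressing hCB1 are used in assay buffer (50 mM Tris, 3 mM MgCl2, 0.2 mM EGTA, 100 mM NaCl, 1 mg/ml BSA, pH 7.4). They are preincubated 10 min, then incubated 60 min at 30 °C with 30 μM GDP, 0.1 nM [35S]GTPγS, 100 nM CP55,940 and serially diluted compound (0.1% DMSO final). Nonspecific binding is set with 30 μM unlabeled GTPγS. Reactions are filtered. Data are normalized to CP55,940 alone and fitted by 3-parameter regression; mean of ≥3 experiments in duplicate.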
A general note: Binding of GTPγS marks nucleotide exchange on a G protein.

Data set [3] has as its target T1, Cannabinoid receptor 1. Description: Agonist activity at human CB1 receptor CP55940-stimulated calcium mobilization at 10 uM incubated for 15 mins FLIPR assay relative to control. Format: functional.
The target of data set [4] is Cannabinoid receptor 2 (Homo sapiens) (UniProt P34972). Description: Agonist activity at human CB2 receptor CP55940-stimulated calcium mobilization at 10 uM incubated for 15 mins FLIPR assay relative to control. Format: functional. A digest of the protocol: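 CB2 agonist screen in CHO-RD-HGA16 cells stably expressing human CB2, loaded with Calcium 5 dye for 45 min at 37 °C. Cells were pretreated 15 min with vehicle, then the test compound was added at a single concentration. Fluorescence was read on FLIPR every 1 s for 90 s (485/525 nm). Response is expressed as % of CP55,940 Emax.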
Cannabinoid receptor 2 (Homo sapiens), sequence (P34972 whole entry): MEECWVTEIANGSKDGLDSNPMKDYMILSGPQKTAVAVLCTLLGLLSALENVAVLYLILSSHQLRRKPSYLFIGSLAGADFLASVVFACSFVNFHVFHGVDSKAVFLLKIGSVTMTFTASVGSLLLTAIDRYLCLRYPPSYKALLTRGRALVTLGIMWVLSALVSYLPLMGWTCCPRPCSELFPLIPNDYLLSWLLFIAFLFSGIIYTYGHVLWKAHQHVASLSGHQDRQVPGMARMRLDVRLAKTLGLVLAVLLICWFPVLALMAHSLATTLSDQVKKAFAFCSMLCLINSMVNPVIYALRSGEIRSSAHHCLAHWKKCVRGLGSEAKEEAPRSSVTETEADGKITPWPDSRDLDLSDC

For data set [5] the target is unchanged. Nature of the data set: Antagonist activity at human CB2 receptor CP55940-stimulated calcium mobilization incubated for 15 mins FLIPR assay. Format: functional. Also noted: concentration or dose not given beside the values. The method, boiled down:
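CB2 antagonist screen in human CB2 CHO-RD-HGA16 cells loaded with Calcium 5 dye. Cells were pretreated 15 min at 37 °C with the test compound at a single concentration (10 μM), then challenged with CP55,940 at its EC80 during the FLIPR read (90 s, 485/525 nm). Response is expressed as % inhibition of the CP55,940 EC80 signal.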

The target of data set [6] is T1, Cannabinoid receptor 1. Description: Antagonist activity at N-terminal tagged human CB1 receptor transfected with HEK293 cells assessed as forskolin-stimulated cAMP level in presence of CP55940 by BRET assay. Format: functional, cell-based. A digest of the protocol: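 HEK293 cells stably expressing hCB1 (3HA-tagged at Otago, untagged at RTI) are transiently transfected with the CAMYEL BRET cAMP sensor. Cells are serum-starved 30 min and given 5 μM coelenterazine H final. Compound dilutions are added together with 5 μM forskolin and 1 μM CP55,940. BRET (460/535) is read for about 20 min at 37 °C.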
In general terms: Changes in cAMP serve as a functional read-out for many G protein-coupled receptors.

Data set [7] has as its target Cannabinoid receptor 1 (Mus musculus, UniProt P47746). Nature of the data set: Allosteric antagonist activity against mouse CB1 receptor in cerebellar membranes measured after 60 mins by [35S]GTPgammaS binding assay.
Data set [8] can be described thus: Metabolic stability in rat liver microsomes assessed as half life in presence of NADPH measured upto 45 mins by LC-MS/MS analysis. Format: ADME, Microsome. The settings on record: 0.75 h. The method, boiled down: (§1)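 Rat liver microsomes (0.5 mg/mL protein) in 100 mM potassium phosphate, pH 7.4, at 37 °C with 1 mM NADPH. Samples were taken at 0, 5, 15, 30 and 45 min, quenched with acetonitrile and analysed by LC/MS/MS. Half-life and clearance were derived from two independent experiments in duplicate.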

The subject of data set [9] is Rattus norvegicus. Description: Attenuation of cocaine reinstatement in 7 day cocaine treated Sprague-Dawley rat assessed as reduction in cocaine seeking behaviour at 10 mg/kg, ip treated for 10 mins prior to administration of cocaine priming injection. The data set is classed as functional, organism-based. A digest of the protocol:
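Male Sprague-Dawley rats (280-300 g) with jugular catheters self-administered cocaine (0.75 mg/kg/inf, FR1 raised to FR5) in 2-h sessions for 14 days, then underwent 7 days of extinction. On the test day, compound (10 mg/kg) or vehicle was given 10 min before a priming cocaine injection (10 mg/kg i.p.), and lever responding was measured.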

Data set [10] can be described thus: Apparent permeability across basolateral to apical side in MDCK-MDR1 cells at 10 uM measured upto 90 mins by LC-MS/MS analysis. The settings on record: dog, mdck-mdr1, 1.5 h. The data set is classed as ADME, cell-based, Canis lupus familiaris. The method, boiled down: (§2)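 MDCK-MDR1 cells (passage 5) were grown 3 days on polycarbonate Transwell supports and equilibrated 30 min at 37 °C in HBSS with 10 mM HEPES and 0.25% BSA, pH 7.4, before TEER was measured. Test article at 10 μM was placed in the donor chamber (apical or basolateral), with light agitation at 37 °C. Receiver samples were taken at 30, 60 and 90 min and analysed by LC-MS/MS. Papp = (dQ/dt)/(A·Ci·60). References were atenolol, propranolol and digoxin.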

Data set [11] in a line: Apparent permeability across apical to basolateral side in MDCK-MDR1 cells at 10 uM measured upto 90 mins by LC-MS/MS analysis. Format: ADME, cell-based, Canis lupus familiaris. The conditions noted are these: dog, mdck-mdr1, 1.5 h. The method, boiled down:
as §2

Data set [12] in a line: Metabolic stability in rat liver microsomes assessed as clearance in presence of NADPH measured upto 45 mins by LC-MS/MS analysis. The data set is classed as ADME, Microsome. The conditions noted are these: 0.75 h. The method, boiled down: as §1
Data set [13] is described as follows: Plasma protein binding in rat. Format: ADME, cell-free.
The nature of data set [14]: Aqueous solubility of compound. The settings on record: buffer. Format: physicochemical.
Data set [15] can be described thus: Toxicity in Sprague-Dawley rat assessed as reduction in locomotion at 10 mg/kg, ip. Format: organism-based. The conditions noted are these: in vivo. The method, boiled down:
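Rats received 10 mg/kg i.p. compound or vehicle 15 min before being placed in locomotion chambers, after at least three days of handling. Locomotor activity was recorded for 30 min and analysed by two-way ANOVA.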

Data set [16] is described as follows: Cmax in Sprague-Dawley rat brain at 10 mg/kg, ip measured upto 24 hrs post dose by LC-MS/MS analysis.
The nature of data set [17]: Tmax in Sprague-Dawley rat brain at 10 mg/kg, ip measured upto 24 hrs post dose by LC-MS/MS analysis.
A short description of data set [18]: Cmax in Sprague-Dawley rat plasma at 10 mg/kg, ip measured upto 24 hrs post dose by LC-MS/MS analysis.
Data set [19] can be described thus: Tmax in Sprague-Dawley rat plasma at 10 mg/kg, ip measured upto 24 hrs post dose by LC-MS/MS analysis.
Data set [20] can be described thus: AUC infinity in Sprague-Dawley rat brain 10 mg/kg, ip measured upto 24 hrs post dose by LC-MS/MS analysis.
Data set [21] can be described thus: Clearance in Sprague-Dawley rat plasma at 10 mg/kg, ip measured upto 24 hrs post dose by LC-MS/MS analysis.
A short description of data set [22]: AUC infinity in Sprague-Dawley rat plasma 10 mg/kg, ip measured upto 24 hrs post dose by LC-MS/MS analysis.
The nature of data set [23]: Elimination half life in Sprague-Dawley rat plasma 10 mg/kg, ip measured upto 24 hrs post dose by LC-MS/MS analysis.

Active and inactive are the calls of the source. Some results are limits rather than exact numbers.

Cannabinoid receptor 1 (Mus musculus, UniProt P47746), sequence (P47746 whole entry): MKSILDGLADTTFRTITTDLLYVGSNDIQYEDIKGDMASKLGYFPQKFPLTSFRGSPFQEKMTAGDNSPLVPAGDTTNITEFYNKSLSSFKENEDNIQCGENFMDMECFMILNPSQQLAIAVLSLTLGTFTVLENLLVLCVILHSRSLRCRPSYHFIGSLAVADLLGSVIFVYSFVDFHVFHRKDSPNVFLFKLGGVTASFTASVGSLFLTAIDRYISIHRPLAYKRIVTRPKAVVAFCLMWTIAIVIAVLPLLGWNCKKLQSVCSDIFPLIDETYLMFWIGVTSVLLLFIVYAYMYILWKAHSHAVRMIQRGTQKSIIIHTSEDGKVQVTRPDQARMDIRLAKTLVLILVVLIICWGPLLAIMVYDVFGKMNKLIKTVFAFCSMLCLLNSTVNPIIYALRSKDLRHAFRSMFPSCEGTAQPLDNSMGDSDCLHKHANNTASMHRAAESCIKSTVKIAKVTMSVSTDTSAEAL

A word on the IC50: it is the concentration that inhibits the measured activity by half. One may read the Emax as the greatest response seen or fitted, relative to the assay's reference. On to `CC(C)(C)c1ccc(CCNC(=O)Nc2ccc(Cl)cc2)cc1`, for which the concentration for half-maximal inhibition (IC50) in [1] was 0.537 µM; in data set [2] it was more than 10 µM; in data set [6] it was more than 10 µM; in data set [7] it was more than 10 µM. Besides, the Emax in [3] is less than 30%; in data set [4] it was less than 20%. For the same molecule, the Activity in data set [5] was less than 35%.
`COc1ccc(CCNC(=O)Nc2ccc(Cl)cc2)cc1`: the IC50 in data set [1] is 0.214 µM; in [2], 5.62 µM; in data set [6] it was 4.17 µM; in [7], 3.72 µM. Besides, the Emax was less than 30% in data set [3] and less than 20% in data set [4]. Moreover, the Activity in [5] is less than 35%.
Consider `O=C(NCCc1ccc(F)cc1)Nc1ccc(Cl)cc1`, for which the IC50 in data set [1] was 0.105 µM; in data set [2] it was 4.37 µM; in data set [6] it was 1.7 µM; in [7] it was 0.891 µM. Also, the Emax in data set [3] is less than 30%; in [4], less than 20%. The Activity in data set [5] is less than 35%.
Broadly, the solubility is how much of the substance goes into solution per volume. By Cmax is commonly meant the highest concentration seen after dosing. The Tmax is the time at which the peak concentration occurs. A word on the AUC(0-inf): it is the area under the concentration-time curve extrapolated to infinity. In general, CL/F refers to the apparent clearance, not corrected for the fraction that reaches the circulation. The term half-life denotes the time needed for the level to fall by half in the phase considered. For `O=C(NCCc1cccc(Cl)c1)Nc1ccc(Cl)cc1`, the t1/2 in [8] was determined as 14.9 min. Further, the outcome in data set [9] was Active. Further, the Papp is 21.3 10^-6 cm/s in data set [10] and 19.2 10^-6 cm/s in [11]. Further, the CLH in data set [12] came out at 99.3 µL/min/mg. For the same molecule, the IC50 in data set [1] was 0.0288 µM; in data set [2], 5.13 µM; in [6], 1.51 µM. Besides, the Emax in data set [4] was less than 20%. Further, the Activity in data set [5] was less than 35%; in [15], “Non-Toxic”. This molecule also came in with a PPB in data set [13] of 99.6%. The solubility in [14] is less than 1 µM. Further, the Cmax in [16] was 595 ng/mL; in data set [18], 288 ng/mL. The Tmax in data set [17] and in [19] was 24 min each time. Further, the figures for the AUC(0-inf) in [20] and in data set [22] were 1440 ng·h/mL and 715 ng·h/mL, respectively. The same molecule gave a CL/F in data set [21] of 241 mL/min/kg. This molecule also gave a half-life in data set [23] of 37.8 min.
